The record followed here is ChEMBL document CHEMBL3352788, “Characterization of selective exosite-binding inhibitors of matrix metalloproteinase 13 that prevent articular cartilage degradation in vitro” (J Med Chem, 2014).

Data set [1] has as its system Liver microsome. Nature of the data set: Half life in rat liver microsomes by LC-MS/MS analysis. It is filed as ADME. In a few lines: (§1)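 Compound at 1 μM with 1 mg/mL liver microsomes in 100 mM potassium phosphate pH 7.4 at 37 °C with shaking. Reaction started with 1 mM NADPH (final). Aliquots were taken at 0, 5, 10, 20, 40 and 60 min and quenched in acetonitrile. Parallel incubations without NADPH were run.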
(Liver microsomes are vesicles of endoplasmic reticulum, rich in cytochrome P450 enzymes.)

Data set [2] has as its system Liver microsome. Nature of the data set: Half life in human liver microsomes by LC-MS/MS analysis. Type of data set: ADME. In a few lines:
as §1

The subject of another data set is Liver. Nature of the data set: Half life in mouse liver microsomes by LC-MS/MS analysis. Type of data set: ADME. In outline: as §1
In another data set the target is Cytochrome P450 2D6 (Homo sapiens, UniProt P10635). Nature of the data set: Inhibition of CYP2D6 (unknown origin) using dextromethophan substrate. Type of data set: ADME. In a few lines:
(§2)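 Human liver microsomes with probe substrate and an NADPH-regenerating system in 0.1 M potassium phosphate pH 7.4 at 37 °C, run in duplicate. Inhibitor at 0–20 μM (0–2.5 μM for one compound), eight concentrations. Reactions were stopped with acetonitrile/formic acid containing isotope-labelled internal standard, and metabolite area ratios were compared with and without inhibitor. IC50 was taken by linear interpolation between bracketing concentrations.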

For data set [3], the target named is T1, Cytochrome P450 3A4 (Homo sapiens, UniProt P08684). Nature of the data set: Inhibition of CYP3A4 (unknown origin) using testosterone substrate. It is filed as ADME. In a few lines:
(§3)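 Reactions stopped with acetonitrile/0.1% formic acid plus labelled internal standard. Metabolite measured by LC-MS area ratio. IC50 by linear interpolation.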

For a further data set, the target named is T2, Cytochrome P450 2B6 (Homo sapiens, UniProt P20813).
T2 sequence (P20813 whole entry): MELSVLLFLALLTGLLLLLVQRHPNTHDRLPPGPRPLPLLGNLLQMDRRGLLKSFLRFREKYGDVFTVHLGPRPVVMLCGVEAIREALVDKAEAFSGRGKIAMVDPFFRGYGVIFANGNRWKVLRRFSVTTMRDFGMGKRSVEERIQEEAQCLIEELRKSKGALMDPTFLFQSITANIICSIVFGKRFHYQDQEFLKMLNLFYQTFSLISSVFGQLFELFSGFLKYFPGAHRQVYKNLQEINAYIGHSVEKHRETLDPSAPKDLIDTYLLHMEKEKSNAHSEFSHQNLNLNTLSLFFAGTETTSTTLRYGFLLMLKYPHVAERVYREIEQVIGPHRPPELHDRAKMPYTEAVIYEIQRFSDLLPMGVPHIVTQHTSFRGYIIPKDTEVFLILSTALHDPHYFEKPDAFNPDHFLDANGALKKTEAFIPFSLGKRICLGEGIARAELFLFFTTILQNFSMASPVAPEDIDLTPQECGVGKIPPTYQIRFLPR
Nature of the data set: Inhibition of CYP2B6 (unknown origin) using bupropion substrate. Type of data set: ADME. In a few lines:
as §2

A further data set concerns the target T3, Cytochrome P450 1A2 (Homo sapiens, UniProt P05177).
T3 sequence (P05177 whole entry): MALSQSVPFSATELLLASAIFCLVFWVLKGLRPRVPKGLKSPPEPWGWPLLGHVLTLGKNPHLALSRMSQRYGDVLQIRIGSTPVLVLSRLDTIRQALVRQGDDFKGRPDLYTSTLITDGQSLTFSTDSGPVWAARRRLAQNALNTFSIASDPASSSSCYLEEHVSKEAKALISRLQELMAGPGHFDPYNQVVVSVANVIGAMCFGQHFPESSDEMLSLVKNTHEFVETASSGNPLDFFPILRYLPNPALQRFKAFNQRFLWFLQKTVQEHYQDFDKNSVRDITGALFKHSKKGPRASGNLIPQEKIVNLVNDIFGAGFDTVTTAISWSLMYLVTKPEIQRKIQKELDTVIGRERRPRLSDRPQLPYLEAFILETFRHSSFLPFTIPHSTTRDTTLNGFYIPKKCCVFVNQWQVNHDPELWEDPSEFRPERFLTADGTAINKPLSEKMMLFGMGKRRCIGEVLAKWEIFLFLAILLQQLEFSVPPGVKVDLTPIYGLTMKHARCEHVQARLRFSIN
Nature of the data set: Inhibition of CYP1A2 (unknown origin) using tacrin substrate. It is filed as ADME. In outline: as §2

Another data set has as its target Cytochrome P450 2C19 (Homo sapiens, UniProt P33261). Nature of the data set: Inhibition of CYP2C19 (unknown origin) using (S)-mephentoin substrate. Type of data set: ADME. In outline:
as §2

For data set [4], the target named is T4, Collagenase 3 (Homo sapiens, UniProt P45452). Nature of the data set: Inhibition of full-length recombinant human MMP-13 assessed as bovine type-2 collagen hydrolysis after 22 hrs by fluorescence assay.
In a further data set the target is T5, Cytochrome P450 2C8 (Homo sapiens, UniProt P10632).
T5 sequence (P10632 whole entry): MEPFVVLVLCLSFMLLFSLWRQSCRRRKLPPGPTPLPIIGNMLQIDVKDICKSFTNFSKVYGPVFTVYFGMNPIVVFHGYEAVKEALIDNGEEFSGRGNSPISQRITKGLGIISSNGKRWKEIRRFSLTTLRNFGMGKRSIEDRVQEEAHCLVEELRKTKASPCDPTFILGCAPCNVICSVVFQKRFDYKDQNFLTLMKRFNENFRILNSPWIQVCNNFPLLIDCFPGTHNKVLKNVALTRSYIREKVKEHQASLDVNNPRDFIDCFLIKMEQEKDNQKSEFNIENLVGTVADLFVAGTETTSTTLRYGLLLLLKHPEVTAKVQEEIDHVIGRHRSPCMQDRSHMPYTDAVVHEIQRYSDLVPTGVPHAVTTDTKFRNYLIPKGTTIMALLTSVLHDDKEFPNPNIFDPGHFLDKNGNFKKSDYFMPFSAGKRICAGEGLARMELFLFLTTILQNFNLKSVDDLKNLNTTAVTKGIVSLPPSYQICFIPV
Nature of the data set: Inhibition of CYP2C8 (unknown origin) using amodiaquine substrate. It is filed as ADME. In outline:
as §2

Data set [5] has as its target T4, Collagenase 3. Nature of the data set: Non-competitive inhibition of full-length recombinant human MMP-13 assessed as fTHP-15 substrate hydrolysis.
Data set [6] addresses T1, Cytochrome P450 3A4. Nature of the data set: Inhibition of CYP3A4 (unknown origin) using midazolam substrate. Type of data set: ADME. In outline: as §3
A further data set deals with Cytochrome P450 2C9 (Homo sapiens, UniProt P11712). Nature of the data set: Inhibition of CYP2C9 (unknown origin) using diclofenac substrate. It is filed as ADME. In outline:
as §2

For data set [7], the target named is T4, Collagenase 3. Nature of the data set: Competitive inhibition of full-length recombinant human MMP-13 assessed as fTHP-15 substrate hydrolysis by Lineweaver-Burke plot analysis. In a few lines: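 Pro-MMP-13 activated with 1 mM APMA for 2 h at 37 °C. Enzyme at 4 nM was incubated with fTHP-15 at 2–25 μM and varying inhibitor in Tris pH 7.5/NaCl/CaCl2/Brij-35 buffer at room temperature. Fluorescence was read at ex 324/em 393 nm, and rates were taken from the linear portion. Mechanism was assigned by a mixed-model nonlinear fit (α parameter) and confirmed by Lineweaver–Burke plots.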

For data set [8], the target named is T4, Collagenase 3. The settings on record: 50 uM.

A word on the IC50: it is the concentration that inhibits the measured activity by half. One may read the inhibition as the change of the read-out against control, counted positive when it falls.

T1 sequence (P08684 whole entry): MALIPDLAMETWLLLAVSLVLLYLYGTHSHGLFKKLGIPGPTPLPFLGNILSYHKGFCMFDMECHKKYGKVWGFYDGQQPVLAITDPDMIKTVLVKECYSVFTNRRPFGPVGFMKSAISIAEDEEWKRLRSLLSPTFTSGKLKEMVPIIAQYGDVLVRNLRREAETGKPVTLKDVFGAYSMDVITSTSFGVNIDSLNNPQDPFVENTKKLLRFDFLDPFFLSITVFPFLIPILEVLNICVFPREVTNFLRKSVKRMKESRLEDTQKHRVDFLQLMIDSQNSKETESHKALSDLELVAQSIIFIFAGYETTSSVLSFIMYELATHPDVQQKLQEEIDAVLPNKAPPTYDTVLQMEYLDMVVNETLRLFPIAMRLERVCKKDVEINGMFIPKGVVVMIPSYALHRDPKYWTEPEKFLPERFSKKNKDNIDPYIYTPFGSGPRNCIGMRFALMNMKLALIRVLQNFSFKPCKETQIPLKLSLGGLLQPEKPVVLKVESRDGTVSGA
Chain of Cytochrome P450 2C19 (P33261 whole entry): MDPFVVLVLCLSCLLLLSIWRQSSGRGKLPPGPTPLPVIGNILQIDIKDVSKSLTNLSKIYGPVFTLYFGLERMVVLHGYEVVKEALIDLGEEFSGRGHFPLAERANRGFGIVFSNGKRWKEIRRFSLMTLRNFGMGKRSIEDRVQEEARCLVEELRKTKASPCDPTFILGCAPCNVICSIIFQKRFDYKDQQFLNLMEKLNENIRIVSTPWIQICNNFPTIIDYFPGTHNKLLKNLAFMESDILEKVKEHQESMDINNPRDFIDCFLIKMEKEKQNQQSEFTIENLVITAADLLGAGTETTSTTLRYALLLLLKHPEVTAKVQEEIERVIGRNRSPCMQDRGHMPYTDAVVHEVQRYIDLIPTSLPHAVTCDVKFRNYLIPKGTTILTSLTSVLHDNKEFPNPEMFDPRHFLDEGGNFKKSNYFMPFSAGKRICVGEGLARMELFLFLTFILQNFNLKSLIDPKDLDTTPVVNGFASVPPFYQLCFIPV
Chain of Cytochrome P450 2D6 (P10635 whole entry): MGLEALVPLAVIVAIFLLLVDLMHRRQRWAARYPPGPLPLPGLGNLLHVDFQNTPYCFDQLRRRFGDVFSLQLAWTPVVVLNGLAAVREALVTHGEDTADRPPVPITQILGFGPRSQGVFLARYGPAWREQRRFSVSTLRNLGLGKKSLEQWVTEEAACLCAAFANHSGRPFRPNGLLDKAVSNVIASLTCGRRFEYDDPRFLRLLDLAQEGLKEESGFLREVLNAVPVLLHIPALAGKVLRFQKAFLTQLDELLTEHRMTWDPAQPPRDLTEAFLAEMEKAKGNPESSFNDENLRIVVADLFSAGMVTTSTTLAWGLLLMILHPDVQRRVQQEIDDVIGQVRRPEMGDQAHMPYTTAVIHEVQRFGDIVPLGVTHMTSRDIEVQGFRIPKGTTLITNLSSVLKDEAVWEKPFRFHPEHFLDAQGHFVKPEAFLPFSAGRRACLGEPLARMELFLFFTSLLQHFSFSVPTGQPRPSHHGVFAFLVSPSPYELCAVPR
Chain of Cytochrome P450 2C9 (P11712 whole entry): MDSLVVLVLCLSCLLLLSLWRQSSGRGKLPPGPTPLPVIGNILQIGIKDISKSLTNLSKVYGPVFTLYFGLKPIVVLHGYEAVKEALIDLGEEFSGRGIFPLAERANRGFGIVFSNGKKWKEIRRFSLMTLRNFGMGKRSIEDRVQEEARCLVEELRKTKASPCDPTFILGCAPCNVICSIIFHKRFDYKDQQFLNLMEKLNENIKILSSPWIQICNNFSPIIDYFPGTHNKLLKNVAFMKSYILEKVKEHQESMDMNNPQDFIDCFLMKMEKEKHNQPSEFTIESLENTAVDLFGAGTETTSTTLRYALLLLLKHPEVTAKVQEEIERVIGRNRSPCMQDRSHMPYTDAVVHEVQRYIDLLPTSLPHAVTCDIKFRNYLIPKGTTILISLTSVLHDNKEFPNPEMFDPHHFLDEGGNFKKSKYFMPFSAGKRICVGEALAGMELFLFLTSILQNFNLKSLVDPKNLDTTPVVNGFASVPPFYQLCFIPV

For the molecule `CCN(CC)CCNC(=O)c1c(C)[nH]c(/C=C2\C(=O)Nc3ccc(F)cc32)c1C` [SUNITINIB], the values for the t1/2 in the data set with Liver microsome [1], with Liver microsome [2] and in the data set on Liver were 26.5 min, 44.1 min and 12.3 min, respectively.
Take `Cc1ccc(CSc2nc3c(c(=O)[nH]2)CCC3)cc1`: the half-maximal inhibitory concentration (IC50) against Cytochrome P450 2D6 is over 20 µM; against Cytochrome P450 3A4 [3], over 20 µM; on Cytochrome P450 2B6 it was over 20 µM; against Cytochrome P450 1A2, 3.7 µM; against Cytochrome P450 2C19, 7.9 µM; at Collagenase 3 [4] it was 400 nM. The IC50 is over 20 µM at Cytochrome P450 2C8, 2400 nM at Collagenase 3 [5], over 20 µM against Cytochrome P450 3A4 [6] and 8.8 µM on Cytochrome P450 2C9. The molecule also gave a t1/2 with Liver microsome [2] of 7.3 min.
`CC(=O)NO`: the Kb at Collagenase 3 [7] was determined as 1.2 mM.
`O=C(O)CN(CCN(CC(=O)O)CC(=O)O)CC(=O)O` returned an inhibition against Collagenase 3 [8] of 70%.
